From PubChem BioAssay
Sampled rows, rich in hits. Any-hit rate of the full collection: about 2%.
LMPTP inh: LMPTP (human) inhibition. P24666. recombinant LMPTP-A, OMFP fluorogenic substrate, fluorescence intensity. inhibition, % at 20 µM. 360,000 tested, 0.22% active;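 active means compounds that cut the enzyme signal by at least half of the control window in the single-dose screen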
Target sequence (P24666 whole entry, looked up): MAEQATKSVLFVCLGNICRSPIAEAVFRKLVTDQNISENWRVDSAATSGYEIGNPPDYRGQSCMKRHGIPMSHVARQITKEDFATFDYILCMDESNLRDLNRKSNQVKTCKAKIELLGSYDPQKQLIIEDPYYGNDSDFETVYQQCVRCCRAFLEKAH
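Buffer or medium: Bis-Tris pH 6.0, DTT, detergent; Assay system: LMPTP-A enzyme; Quantity: 0.625 nM enzyme; Detection: endpoint fluorescence intensity; Times: 50 min dark incubation at room temperature; Controls: substrate-only low control, DMSO enzyme-plus-substrate high control; Doses: single 20 µM dose; Read-out: percent inhibition versus substrate-only and uninhibited controls; Reagent: 400 µM OMFP.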
DNMT1 block: blocks human DNA methyltransferase DNMT1; 360,000 tested, 0.83% active; inhibition (reported as % activation of signal), % at 10 µM; P26358; DNMT1 molecular beacon, Hinp1I cleavage, fluorescence; in the data active means inhibition above about 50%
Scp-1 inhibitor: inhibitors of human Scp-1 phosphatase | Recombinant Scp1, phosphopeptide, malachite green phosphate absorbance | 340,000 tested, 0.88% active | inhibition, % at 20 µM | Q9GZU7;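 active means inhibition above about 50% at 20 µM, limit read from the data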
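Test system: SCP-1 phosphatase catalytic domain, residues 76-261 | Compound dosing: One concentration, 20 µM, with 1.0% DMSO | Schedule: 45 min room-temperature reaction, 5 min colour, 30 min stabiliser | Detection: Absorbance at 630 nm | Read-out basis: % inhibition of SCP-1 phosphate liberation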
STEP block: STEP (human) phosphatase inhibition | 360,000 tested, 0.25% active | recombinant STEP, OMFP fluorogenic substrate, fluorescence | AID 588621 | inhibition, % at 20 µM;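 active means inhibition at 20 µM, scaled per plate between control wells, above about 37%, limit read from the data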
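Measure: Control-normalized % inhibition with plate pattern correction | Test system: STEP phosphatase, cell-free reaction | Medium: pH 6.0 Bis-Tris with DTT and Tween 20 | Technique: Fluorescence, 480/540 nm | Times: Reaction 20 min, ambient temperature | Doses: Single compound dose of 20 µM, 1% DMSO final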
Rpn11 block: blocks the human proteasome subunit Rpn11; O00487; human 26S proteasome, Ub4-pepOG fluorescence polarization; 20S core pre-blocked with epoxomicin; inhibition, % at 20 µM; 360,000 tested, 0.59% active;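 active means inhibition at 20 µM, scaled to each plate's controls, above about 33%, limit read from the data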
Target sequence (O00487 whole entry, looked up): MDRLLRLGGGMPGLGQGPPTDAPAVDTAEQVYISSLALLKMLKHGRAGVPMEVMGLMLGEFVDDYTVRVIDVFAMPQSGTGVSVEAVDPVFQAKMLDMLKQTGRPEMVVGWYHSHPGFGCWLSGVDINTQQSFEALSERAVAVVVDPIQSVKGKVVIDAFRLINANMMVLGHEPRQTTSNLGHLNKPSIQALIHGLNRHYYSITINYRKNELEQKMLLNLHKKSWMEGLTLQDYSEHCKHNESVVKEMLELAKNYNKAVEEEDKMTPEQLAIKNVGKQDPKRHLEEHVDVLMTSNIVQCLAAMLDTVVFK
Rpn11 confirm: confirmation of human proteasome Rpn11 inhibitors; shares compounds with Rpn11 block; AID 602318; purified human 26S proteasome, Ub4-pepOG fluorescence polarization; proteasome pretreated with epoxomicin; 1,900 tested, 29% active; inhibition, % at 20 µM
MMP-2 inh: MMP-2 (human) inhibition counter-screen. 1,900 tested, 4% active. shares compounds with Rpn11 block. inhibition, % at 20 µM. AID 602330. recombinant MMP-2, FRET peptide cleavage fluorescence;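 further: human MMP-2 activated beforehand with APMA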
Thrombin inh: thrombin (bovine) inhibition counter-screen; shares compounds with Rpn11 block; bovine thrombin cleavage of Ub4-pepOG, fluorescence polarization; inhibition, % at 20 µM; 1,900 tested, 13% active; AID 602333;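 active means mean inhibition at least 40% at 20 µM, or signal 3 deviations below plate average, so some actives read negative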
A number is an active result; 0 = inactive; - = no result given; ! = not confirmed by another sample. Unless noted, no stated cut-off is given here; in the data, active means inhibition above about 40%; inactive means the rest.

SMILES	LMPTP inh	DNMT1 block	Scp-1 inhibitor	STEP block	Rpn11 block	Rpn11 confirm	MMP-2 inh	Thrombin inh
CC1(C)CC(=O)C(N=Nc2ccc(-c3ccccc3)cc2)=C(O)C1	0	0	0	0	47.5	0	0	0
COCC(=O)N(C)C[C@@H]1Oc2ncc(Br)cc2C(=O)N([C@@H](C)CO)C[C@H]1C	0	0	-	0	0	-	-	-
CCCCN=C1NN=C(c2cc3ccccc3o2)CS1	0	0	0	0	46.5	0	0	0
C=CCn1cc(/C=N/NC(=O)COc2cccc3cccnc23)c2ccccc21	0	0	0	0	58.6	88.4	0	52.6
CC1CCCN(C(=O)CN2CCC(c3nc4ccc(Cl)cc4[nH]3)CC2)C1 (stereo unspecified)	0	0	0	0	0	-	-	-
CCN(CC)c1nc2c3c(nc4c(c3c1C#N)CC(=O)N4c1ccc(Cl)cc1)NC(C)=N2	0	0	0	0	43.4	0	0	0
N#CC(=C=[N-])c1nc2ccccc2nc1-[n+]1ccccc1	0	0	0	0	45!	0	0	0
CC(=O)c1cccc(NC(=O)C2CC(=O)N(c3cccc(C)c3C)C2)c1 (stereo unspecified)	0	0	0	0	92.8	0	0	0
Cc1cc(C)c(NC(=O)C2CCCN(S(=O)(=O)c3c(C)noc3/C=C/N(C)C)C2)c(C)c1 (stereo unspecified)	0	0	0	0	0	-	-	-
O=C(O)c1cn(C2CC2)c2cc(N3CCN(S(=O)(=O)c4ccc5c(c4)OCCO5)CC3)c(F)cc2c1=O	65	0	0	0	102	0	0	0
CCN(CC)c1ccc(/C=C2\C(=O)N(c3nnc(C)c(=O)[nH]3)N=C2C)cc1	0	0	0	0	43.7	48.5	0	0
S=C(NNc1ccnc2cc(Cl)ccc12)Nc1ccc(Cl)cc1Cl	0	0	0	0	44.4	0	47.9	0
CCOc1ccc(CCNC(=O)COC(=O)COc2ccc(C#N)cc2)cc1OCC	0	0	0	0	0	-	-	-
C[C@@H](C(=O)OCC(=O)c1ccc(F)c(F)c1)N1C(=O)C2CCCCC2C1=O (stereo partly specified)	0	0	0	0	0	-	-	-
O=C(NC1CCCC1)c1ccc2nc[nH]c2c1	0	0	0	0	0	-	-	-
CC1=NOC(=O)/C1=C/c1ccc(-c2ccc(Cl)cc2)o1	0	0	-	0	0	-	-	-
Cc1nc(N)sc1-c1csc(Nc2ccc(S(N)(=O)=O)cc2)n1	0	0	0	0	41	0	0	0
CCOc1cc(N2CCOCC2)c(OCC)cc1NC(=O)CSc1nnc(N)s1	0	0	0	0	0	-	-	-
O=C(CCNS(=O)(=O)c1cccs1)NCc1cccs1	0	0	0	0	110.2	0	0	0
CSCCC(NC(=O)c1ccccc1Br)C(=O)NNC(=O)C1COc2ccccc2O1 (stereo unspecified)	0	0	0	0	0	-	-	-
O=C(CN1CCN(c2ccccn2)CC1)NC1CCCC1	0	0	0	0	85.7	0	0	58.7
COC(=O)c1sccc1NC(=O)c1ccncc1	0	0	0	0	48	0	0	0
O=[N+]([O-])c1ccccc1S(=O)(=O)Nc1cccc(-c2ccc3nncn3n2)c1	0	0	0	0	0	-	-	-
COc1cccc(/C=N/NC(=O)c2cccc3ccccc23)c1OC	0	0	0	0	32	0	0	0
COc1ccc(CN2CCNC(=O)C2CC(=O)NCc2cc(C)n(C)n2)c(F)c1 (stereo unspecified)	0	0	0	0	0	-	-	-
COC(=O)c1ccc(COC(=O)c2ccc(CS(=O)(=O)c3ccc(C)cc3)cc2)cc1	0	0	0	0	0	-	-	-
O=C(O)c1ccc(N=Nc2c(O)ccc3ncccc23)cc1	0	0	73	0	47	0	0	0
O=C(/C=C/c1ccc([N+](=O)[O-])cc1)c1ccccc(=O)c1O	0	0	0	0	42.2	0	0	0
COc1cc(N(C)C)ccc1C=c1c2ccccc2n2c1cc(-c1ccccc1)[n+]2C	90.2	0	0	0	114.8	97.9	0	82.4
Cc1ccc(N(CC(=O)NC(C)(C)C)C(=O)CCC(=O)Nc2ccccn2)cc1	0	0	-	0	0	-	-	-
